Experiments:
Assay type in all cases: functional
Details in all cases: read-out: ID50 (the source's name)
Rattus norvegicus [1] = test: Antiallergic activity in po dosed Sprague-Dawley rat passive cutaneous analphylaxis model assessed as inhibition of allergic response administered 10 mins prior to antigen challenge
How it was run: (§1)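 Modified Ovary rat passive cutaneous anaphylaxis screen in male Sprague-Dawley rats, with 24 h between sensitization and antigen challenge. Acidic compounds were dissolved in aqueous NaHCO3 where possible; others were suspended in aqueous sodium citrate with Tween 40/sodium carboxymethylcellulose. Dosing was iv 1 min or po 10 min before challenge. ID50 is the dose giving 50% inhibition of the response; significance was p ≤ 0.05 by Student's t test.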

Rattus norvegicus [2] = test: Antiallergic activity in po dosed Sprague-Dawley rat passive cutaneous analphylaxis model assessed as inhibition of allergic response administered 30 mins prior to antigen challenge
How it was run: (§2)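 Male Sprague-Dawley rat passive cutaneous anaphylaxis (modified Ovary method), with a 24 h sensitization-to-challenge interval. The agent was dissolved in saline and given iv at the time of antigen challenge or po 30 min before challenge. The dose inhibiting the response by 50% was determined; significance was p ≤ 0.05 by Student's t test.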

Rattus norvegicus [3] = test: Antiallergic activity in iv dosed Sprague-Dawley rat passive cutaneous analphylaxis model assessed as inhibition of allergic response administered at the time of antigen challenge; how it was run: as §2
Rattus norvegicus [4] = test: Antiallergic activity in iv dosed Sprague-Dawley rat passive cutaneous analphylaxis model assessed as inhibition of allergic response administered 1 min prior to antigen challenge; how it was run: as §1

Structure (SMILES)	ED50 (Rattus norvegicus [1])	further results
COc1cccc(-c2ncc(C(=O)O)c(=O)[nH]2)c1	10 mg/kg	
CCOC(=O)c1cnc(-c2cccc(OCC)c2)[nH]c1=O	50 mg/kg	
CCOc1ccc(S(N)(=O)=O)cc1-c1ncc(C(=O)O)c(=O)[nH]1	> 50 mg/kg	
CCOC(=O)c1cnc(-c2ccccc2OC(C)CC)[nH]c1=O (configuration not stated)	0.5 mg/kg	
CCCOc1ccccc1-c1ncc(C(=O)OCC)c(=O)[nH]1	5 mg/kg	
CCOc1ccc(C(=O)O)cc1-c1ncc(C(=O)O)c(=O)[nH]1	25 mg/kg	
Cn1c(-c2ccccc2)ncc(C(=O)O)c1=O	50 mg/kg	
O=C(O)c1cnc(-c2ccc(C(F)(F)F)cc2)[nH]c1=O	> 5 mg/kg	
C=CCOc1ccccc1-c1ncc(C(=O)O)c(=O)[nH]1	0.5 mg/kg	
CCOC(=O)c1cnc(-c2cc(OC)ccc2OCC)[nH]c1=O	0.3 mg/kg	
CCOC(=O)c1cnc(-c2cc(OC)ccc2OC)[nH]c1=O	5 mg/kg	
CCOc1ccc([N+](=O)[O-])cc1-c1ncc(C(=O)O)c(=O)[nH]1	25 mg/kg	
CCOc1ccc(N)cc1-c1ncc(C(=O)O)c(=O)[nH]1	1.2 mg/kg	
CCOc1ccc(Cl)cc1-c1ncc(C(=O)O)c(=O)[nH]1	0.5 mg/kg	
CCC(C)Oc1ccccc1-c1ncc(C(=O)O)c(=O)[nH]1 (configuration not stated)	0.5 mg/kg	
CCOC(=O)c1cnc(-c2ccc(C(F)(F)F)cc2)[nH]c1=O	> 5 mg/kg	
CCOC(=O)c1cnc(-c2ccc(OC)cc2OC)[nH]c1=O	5 mg/kg	
CCCOc1ccc(OC)cc1-c1ncc(C(=O)O)c(=O)[nH]1	0.3 mg/kg	
CCOc1ccccc1-c1nc(=O)c(C(=O)O)cn1C	> 40 mg/kg	
CCOC(=O)c1cnc(-c2ccccc2SC)[nH]c1=O	> 25 mg/kg	
COc1ccc(-c2ncc(C(=O)O)c(=O)[nH]2)c(OC)c1	5 mg/kg	
CC(C)Oc1ccccc1-c1ncc(C(=O)O)c(=O)[nH]1	0.8 mg/kg	
CCOC(=O)c1cnc(-c2ccccc2OCC(C)C)[nH]c1=O	3 mg/kg	

Structure (SMILES)	ED50 (Rattus norvegicus [1])	further results
CCOC(=O)c1cnc(-c2cccc3c2OC(C)C3)[nH]c1=O (racemic)	5 mg/kg	
CCOc1ccccc1-c1ncc(C(=O)O)c(=O)n1C	> 50 mg/kg	
O=C(O)c1cnc(-c2cccc(C(F)(F)F)c2)[nH]c1=O	33 mg/kg	
O=C(O)c1cnc(-c2ccccc2O)[nH]c1=O	> 5 mg/kg	
CCOC(=O)c1cnc(-c2ccc(OC)cc2)[nH]c1=O	30 mg/kg	
CCOC(=O)c1cnc(-c2ccccc2OCC)[nH]c1=O	2 mg/kg	
C=CCc1cccc(-c2ncc(C(=O)O)c(=O)[nH]2)c1O	> 0.5 mg/kg	
CCOC(=O)C(=O)Nc1ccc(OCC)c(-c2ncc(C(=O)OCC)c(=O)[nH]2)c1	5 mg/kg	
CCOC(=O)c1cnc(-c2ccccc2SCC)[nH]c1=O	> 5 mg/kg	
O=C([O-])c1cc(=O)c2c(OCC(O)COc3cccc4oc(C(=O)[O-])cc(=O)c34)cccc2o1.[Na+].[Na+] [CROMOLYN SODIUM]		ED50 (Rattus norvegicus [2]): ≥ 30 mg/kg; ED50 (Rattus norvegicus [3]): 0.3 mg/kg
CCOC(=O)c1cnc(-c2ccccc2)nc1O	> 20 mg/kg	
CCSc1ccccc1-c1ncc(C(=O)O)c(=O)[nH]1	25 mg/kg	
O=C(O)c1cnc(-c2ccccc2OCC2CC2)[nH]c1=O	0.1 mg/kg	
O=C(O)c1cnc(-c2ccccc2[N+](=O)[O-])[nH]c1=O	> 50 mg/kg	
O=C(O)c1cnc(-c2ccccc2Cl)[nH]c1=O	5 mg/kg	
CCOC(=O)c1cnc(-c2ccc(Cl)cc2)[nH]c1=O	> 30 mg/kg	
CCOC(=O)c1cnc(-c2ccccc2OC(C)C)[nH]c1=O	2 mg/kg	
C=CCOc1ccccc1-c1ncc(C(=O)OCC)c(=O)[nH]1	0.5 mg/kg	
CCOc1ccc(OC)cc1-c1ncc(C(=O)O)c(=O)[nH]1	0.2 mg/kg	
COc1ccc(-c2ncc(C(=O)O)c(=O)[nH]2)cc1	> 5 mg/kg	
CCOc1cccc(-c2ncc(C(=O)O)c(=O)[nH]2)c1	5 mg/kg	
CCOC(=O)c1cnc(-c2ccccc2OCC2CC2)[nH]c1=O	0.3 mg/kg	
CCOC(=O)c1ccc(OCC)c(-c2ncc(C(=O)OCC)c(=O)[nH]2)c1	1 mg/kg	

Structure (SMILES)	ED50 (Rattus norvegicus [1])	further results
CCOC(=O)c1cnc(-c2cc([N+](=O)[O-])cc([N+](=O)[O-])c2OCC)[nH]c1=O	> 50 mg/kg	
CCOC(=O)c1cnc(-c2cc([N+](=O)[O-])ccc2OCC)[nH]c1=O	5 mg/kg	
CCOC(=O)c1cnc(-c2ccccc2F)[nH]c1=O	> 10 mg/kg	
CCOC(=O)c1cnc(-c2cc(S(N)(=O)=O)ccc2OCC)[nH]c1=O	50 mg/kg	
CSc1ccccc1-c1ncc(C(=O)O)c(=O)[nH]1	> 20 mg/kg	
CCOC(=O)c1cnc(-c2ccccc2O)[nH]c1=O	5 mg/kg	
CCOc1ccc(S(=O)(=O)N(C)C(C)C)cc1-c1ncc(C(=O)O)c(=O)[nH]1	> 10 mg/kg	
O=C(O)c1cnc(-c2ccc(Cl)cc2)[nH]c1=O	5 mg/kg	
CCOC(=O)c1cnc(-c2cc(S(=O)(=O)N(CC)CC)ccc2OCC)[nH]c1=O	10 mg/kg	
CCOC(=O)c1cnc(-c2cc(N)ccc2OCC)[nH]c1=O	0.5 mg/kg	
CCOC(=O)c1cnc(-c2ccccc2OCC)n(C)c1=O	> 40 mg/kg	
Nc1ccccc1-c1ncc(C(=O)O)c(=O)[nH]1	50 mg/kg	
COc1ccccc1-c1ncc(C(=O)O)c(=O)[nH]1	10 mg/kg	
CCCCOc1ccccc1-c1ncc(C(=O)O)c(=O)[nH]1	0.5 mg/kg	
O=C(O)c1cnc(-c2ccccc2F)[nH]c1=O	5 mg/kg	
CCOc1ccc(S(=O)(=O)N(CC)CC)cc1-c1ncc(C(=O)O)c(=O)[nH]1	40 mg/kg	
CCOC(=O)c1cnc(-c2cccc(OC)c2)nc1O	10 mg/kg	
CCOC(=O)c1cnc(-c2ccccc2OC)[nH]c1=O	10 mg/kg	
CCOC(=O)c1cn(C)c(-c2ccccc2OCC)nc1=O		ED50 (Rattus norvegicus [4]): > 1 mg/kg
CCOC(=O)C(=O)Nc1ccc(OCC)c(-c2ncc(C(=O)O)c(=O)[nH]2)c1	25 mg/kg	
CCOC(=O)c1cnc(-c2ccccc2)nc1OC	> 5 mg/kg	
CCOC(=O)c1cnc(-c2cccc(C(F)(F)F)c2)[nH]c1=O	50 mg/kg	
CCOc1ccccc1-c1ncc(C(=O)O)c(OC)n1	> 5 mg/kg	

Structure (SMILES)	ED50 (Rattus norvegicus [1])	further results
COc1ccc(OC)c(-c2ncc(C(=O)O)c(=O)[nH]2)c1	1 mg/kg	
CCOC(=O)c1cnc(-c2ccccc2)n(C)c1=O	> 5 mg/kg	
CCOC(=O)c1cnc(-c2ccccc2OCc2ccccc2)[nH]c1=O	> 5 mg/kg	
CCCCOc1ccccc1-c1ncc(C(=O)OCC)c(=O)[nH]1	0.5 mg/kg	
CCCOc1ccccc1-c1ncc(C(=O)O)c(=O)[nH]1	0.9 mg/kg	
CC1Cc2cccc(-c3ncc(C(=O)O)c(=O)[nH]3)c2O1 (racemic)	5 mg/kg	
CC(C)COc1ccccc1-c1ncc(C(=O)O)c(=O)[nH]1	0.5 mg/kg	
O=C(O)c1cnc(-c2ccccc2)[nH]c1=O	50 mg/kg	
CCCCCOc1ccccc1-c1ncc(C(=O)O)c(=O)[nH]1	3 mg/kg	
CCCOc1ccc(OC)cc1-c1ncc(C(=O)OCC)c(=O)[nH]1	0.7 mg/kg	
CCOC(=O)c1cnc(-c2cc(Cl)ccc2OCC)[nH]c1=O	0.5 mg/kg	
C[S+]([O-])c1ccccc1-c1ncc(C(=O)O)c(=O)[nH]1 (configuration not stated)	> 5 mg/kg	
O=C(O)c1cnc(-c2ccccc2OCc2ccccc2)[nH]c1=O	5 mg/kg	
CCOC(=O)c1cnc(-c2cc(S(=O)(=O)N(C)C(C)C)ccc2OCC)[nH]c1=O	> 10 mg/kg	
CCOc1ccc(N(C)C)cc1-c1ncc(C(=O)O)c(=O)[nH]1	0.3 mg/kg	
CCOc1ccccc1-c1ncc(C(=O)O)c(=O)[nH]1	0.5 mg/kg	ED50 (Rattus norvegicus [4]): 0.07 mg/kg
CCOc1ccc(S(=O)(=O)N(C)C)cc1-c1ncc(C(=O)O)c(=O)[nH]1	> 50 mg/kg	
COc1nc(-c2ccccc2)ncc1C(=O)O	> 10 mg/kg	
CCOC(=O)c1cnc(-c2cc(S(=O)(=O)N(C)C)ccc2OCC)[nH]c1=O	50 mg/kg	
CCOC(=O)c1cnc(-c2ccccc2Cl)[nH]c1=O	5 mg/kg	
CCCCCOc1ccccc1-c1ncc(C(=O)OCC)c(=O)[nH]1	2 mg/kg	
